According to ChEMBL document CHEMBL1142944, “Synthesis and biological evaluation of selective aromatase expression regulators in breast cancer cells” (J Med Chem, 2007):
The source made the active and inactive calls. The calls are words filed in the database; no cut-off is given here.

Experiments:
[1] = test system: SK-BR-3; test: Decrease in CYP19 gene expression in SK-BR-3 cells at 5 uM; assay type: functional, cell-based; conditions: Homo sapiens
How it was run: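 SK-BR-3 cells grown to subconfluency, switched to defined DMEM/F12 medium (human albumin, transferrin, insulin), then exposed 24 h at 5 µM. Total RNA by TRIzol, DNase I-treated, reverse-transcribed with random hexamers (Superscript II, 42 °C 50 min). Taqman real-time PCR with 600 nM CYP19 primers, 50 cycles. CYP19 normalized to 18S rRNA, n = 9, unpaired t test vs control.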

[2] = test system: SK-BR-3; test: Induction of apoptosis in SK-BR-3 cells at 5 uM; assay type: functional, cell-based; conditions: Homo sapiens
How it was run: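 Cells plated at 0.5 × 10⁴ to 1 × 10⁴ per well in custom medium and left to adhere overnight. Treated 24 h at 5 µM in defined medium, triplicate. After fixation, DNA in apoptotic cells denatured by formamide plus heat. Single-stranded DNA detected by monoclonal antibody ELISA with ABTS, absorbance at 405 nm.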

SMILES	Activity [1]	Activity [2]
CN(c1ccc([N+](=O)[O-])cc1OCc1ccccc1)S(C)(=O)=O	Active	inactive
CS(=O)(=O)Nc1ccc([N+](=O)[O-])cc1OCCc1ccccc1	inactive	
CN(c1ccc([N+](=O)[O-])cc1OCc1ccc(F)cc1)S(C)(=O)=O	Active	inactive
Cc1ccc(COc2cc([N+](=O)[O-])ccc2N(C)S(C)(=O)=O)cc1		inactive
CN(c1ccc([N+](=O)[O-])cc1OCc1ccccc1-c1ccccc1)S(C)(=O)=O	Active	inactive
CN(c1ccc([N+](=O)[O-])cc1OCc1ccc2ccccc2c1)S(C)(=O)=O	Active	inactive
CN(c1ccc([N+](=O)[O-])cc1OCc1ccc([N+](=O)[O-])cc1)S(C)(=O)=O	Active	inactive
